According to ChEMBL document CHEMBL1131833, “Synthesis and cytotoxic activity of N-(2-pyridylsulfenyl)urea derivatives. A new class of potential antineoplastic agents” (Bioorg Med Chem Lett, 1999):
pIC50: −log10 of the molar value.

How the values were obtained:
Type in all cases: functional, cell-based
[1] = test system: CCRF-CEM; test: Cytotoxicity against CCRF-CEM lymphocytic leukemia cell line; conditions: Homo sapiens
Procedure, shortened: (§1)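 Growth inhibition read by cell counting after 3 days of continuous exposure to 100, 10, 1, 0.1 or 0.01 µM compound. Parallel cultures counted daily to confirm exponential growth. IC50 from the counts; where inhibition stayed low across the range, reported as > highest tested concentration.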

[2] = test system: Calu-1; test: Cytotoxicity against HTB-54 lung carcinoma cell line; conditions: Homo sapiens; procedure, shortened: as §1
[3] = test system: HT-29; test: Cytotoxicity against HT-29 colon carcinoma cell line; conditions: Homo sapiens; procedure, shortened: as §1
[4] = test system: K562; test: Cytotoxicity against K-562 myelocytic leukemia cell line; conditions: Homo sapiens; procedure, shortened: as §1
[5] = test system: MEL-AC cell line; test: Cytotoxicity against MEL-AC melanoma cell line; conditions: Homo sapiens; procedure, shortened: as §1
[6] = species on record: Homo sapiens; test: Cytotoxicity against normal PMBC cells in clonogenic assay
Procedure, shortened: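 Human peripheral blood mononuclear cells at 2.0-2.5 ×10^6 cells/mL in Iscove's medium. Clonogenic methylcellulose culture (0.9% final) with 30% fetal calf serum, 10% PHA-LCM and 6 U recombinant human erythropoietin plus compound, 14 days at 37°C. Colonies counted; at least 3 independent experiments, each in triplicate, per compound and concentration.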

SMILES	pIC50 [1]	pIC50 [2]	pIC50 [3]	pIC50 [4]	pIC50 [5]	pIC50 [6]
CCOC(=O)c1cccnc1S(=O)(=O)NC(=O)Nc1ccc(Cl)cc1	5.37	< 4.00	< 4.00	4.85	< 4.00	
CCOC(=O)c1cc([N+](=O)[O-])cnc1SNC(=O)Nc1ncccn1	5.82	4.85	< 4.00	6.70	6.70	
CCOC(=O)c1cccnc1SNC(=O)Nc1nc(OC)cc(OC)n1	6.15	4.13	4.02	4.37	4.37	
CCOC(=O)c1cccnc1S(=O)(=O)NC(=O)Nc1ncccn1	5.46	5.80	< 4.00	4.28	5.92	
CCOC(=O)c1cccnc1SNC(=O)Nc1ncccn1	4.82	5.74	5.32	6.00	4.47	4.87
COc1cccc2c1C(=O)c1c(O)c3c(c(O)c1C2=O)C[C@@](O)(C(=O)CO)C[C@@H]3O[C@H]1C[C@H](N)[C@H](O)[C@H](C)O1 [DOXORUBICIN]		5.96	6.15	6.00	5.92	4.40
